Here are results for 21 compounds from ChEMBL document CHEMBL1152654, “Development of a highly water-soluble peptide-based human neutrophil elastase inhibitor; AE-3763 for treatment of acute organ injury” (Bioorg Med Chem, 2009).

Calls of active or inactive are those of the source. The rule behind the calls is not given here. A value given as a limit tells only on which side of the number the result lay.

For data set [1], the system named is Hamster. In words: Inhibition of human neutrophil elastase-induced lung hemorrhage in hamster at 10 mg/kg, iv administered as bolus dose. Type of data set: functional. The conditions noted are these: Cricetinae. In a few lines: (§1)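 Hamster lung hemorrhage induced by HNE instillation; compound given as iv bolus. One hour after HNE, BALF collected and centrifuged; supernatant absorbance at 414 nm taken as hemorrhage; % inhibition reported.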

The subject of data set [2] is Hamster. In words: Inhibition of human neutrophil elastase-induced lung hemorrhage in hamster at 3 mg/kg, iv administered as bolus dose. Type of data set: functional. Conditions: Cricetinae. In short, it runs like this: as §1
Data set [3] deals with Hamster. In words: Inhibition of human neutrophil elastase-induced lung hemorrhage in hamster at 10 mg/kg/hr, iv administered as infusion. The conditions noted are these: Cricetinae. Format: functional. In a few lines:
(§2)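 Hamster lung hemorrhage induced by HNE instillation, with compound delivered by iv infusion over more than 70 min. BALF collected 1 h after HNE and centrifuged; supernatant absorbance at 414 nm used as hemorrhage measure; % inhibition reported.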

Data set [4] relates to Hamster. Description: Inhibition of human neutrophil elastase-induced lung hemorrhage in hamster at 3 mg/kg/hr, iv administered as infusion. Type of data set: functional. Conditions: Cricetinae. In a few lines:
as §2

The test system of data set [5] is Hamster. Description: Inhibition of human neutrophil elastase-induced lung hemorrhage in hamster at 1 mg/kg/hr, iv administered as infusion. Type of data set: functional. Conditions: Cricetinae. In a few lines:
as §2

Data set [6] deals with Hamster. In words: Inhibition of human neutrophil elastase-induced lung hemorrhage in hamster at 30 mg/kg, iv administered as bolus dose. Format: functional. Conditions: Cricetinae. In short, it runs like this: as §1
Data set [7] concerns Hamster. Description: Inhibition of human neutrophil elastase-induced lung hemorrhage in iv dosed hamster administered as bolus dose. Format: functional. Conditions: Cricetinae. In short, it runs like this:
as §1

The subject of data set [8] is Hamster. Description: Inhibition of human neutrophil elastase-induced lung hemorrhage in iv dosed hamster administered as infusion. Format: functional, Cricetinae. In a few lines:
as §2

Data set [9] in a line: Aqueous solubility in water. Format: physicochemical.
Data set [10] deals with Hamster. Description: Antiinflammatory activity in iv dosed hamster assessed as inhibition of LPS-induced lung edema. Format: functional, Cricetinae. In a few lines: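 Hamsters given LPS intratracheally; jugular-vein infusion started immediately after LPS and continued up to 6 h. Whole-lung wet weight measured at 6 h after LPS and corrected for each animal's body weight.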

The subject of data set [11] is Mus musculus. Description: Toxicity in mouse assessed as overt effects up to 300 mg/kg, iv. Conditions: in vivo. On the set-up: dose 300 mg/kg, route intravenous. Type of data set: organism-based.
Data set [12] is filed under the species Mus musculus. Conditions: C3H/HeN, 10 to 100 mg/kg.

In general, inhibition in vivo refers to the drop in the measured response relative to a control, in per cent. By ED50 is commonly meant the dose that gives a 50% effect, or the effect in half of the subjects. Low values mean an effect at a small dose, high ones a need for a large dose. As usually defined, the solubility is the dissolved amount per volume that the medium holds.

`CC(C)[C@H](NC(=O)[C@@H]1CCCN1C(=O)[C@@H](NC(=O)CN1CCN(CC(=O)O)C(=O)C1=O)C(C)C)C(=O)c1nc2ccccc2o1`: in data set [1], the inhibition in vivo at 10 mg/kg is 88%. The inhibition in vivo at 3 mg/kg in data set [2] is 57%. The inhibition in vivo at 10 mg/kg/hr in data set [3] was determined as 95%. The inhibition in vivo at 3 mg/kg/hr in [4] is 76%. The inhibition in vivo at 1 mg/kg/hr in data set [5] was determined as 41%.
Turning to `CC(C)[C@H](NC(=O)[C@@H]1CCCN1C(=O)[C@@H](NC(=O)CN1C(=O)N(CC(=O)O)C(C)(C)C1=O)C(C)C)C(=O)c1nc2ccccc2o1`, in data set [1], the inhibition in vivo at 10 mg/kg was determined as 59%. For the same compound, the inhibition in vivo at 3 mg/kg in data set [2] stood at 20%.
As for `CC(C)[C@H](NC(=O)[C@@H]1CCCN1C(=O)[C@@H](NC(=O)Cn1ccc(=O)n(CC(=O)O)c1=O)C(C)C)C(=O)C(=O)NCc1ccccc1`, in data set [3], the inhibition in vivo at 10 mg/kg/hr came out at 90%. In data set [4], the inhibition in vivo at 3 mg/kg/hr is 78%. Further, in [5], the inhibition in vivo at 1 mg/kg/hr was 32%.
With `CC(C)[C@H](NC(=O)[C@@H]1CCCN1C(=O)[C@@H](NC(=O)Cn1ccc(=O)n(CC(=O)O)c1=O)C(C)C)C(=O)c1nc2ccccc2o1`, the inhibition in vivo at 30 mg/kg in data set [6] came out at 97%. In addition, the inhibition in vivo at 10 mg/kg in [1] worked out at 66%. The inhibition in vivo at 3 mg/kg in data set [2] came to 24%. For the same compound, the inhibition in vivo at 10 mg/kg/hr in data set [3] was 93%. The inhibition in vivo at 3 mg/kg/hr in data set [4] stood at 62%. For the same compound, the inhibition in vivo at 1 mg/kg/hr in [5] came out at 50%.
As to `CC(C)[C@H](NC(=O)[C@@H]1CCCN1C(=O)[C@@H](NC(=O)CN1CC(=O)N(CC(=O)O)CC1=O)C(C)C)C(=O)c1nc2ccccc2o1`, the inhibition in vivo at 10 mg/kg in [1] was found to be 67%. For the same compound, in [2], the inhibition in vivo at 3 mg/kg stood at 20%. For the same compound, the inhibition in vivo at 10 mg/kg/hr in data set [3] came out at 90%. Moreover, the inhibition in vivo at 3 mg/kg/hr in [4] worked out at 73%. Moreover, in data set [5], the inhibition in vivo at 1 mg/kg/hr amounted to 55%.
`CC(C)[C@H](NC(=O)CN1CCN(CC(=O)O)C1=O)C(=O)N1CCC[C@H]1C(=O)N[C@H](C(=O)C(F)(F)F)C(C)C`: the inhibition in vivo at 10 mg/kg/hr in data set [3] turned out to be 97%. For the same compound, the inhibition in vivo at 3 mg/kg/hr in [4] was found to be 84%. Also, the inhibition in vivo at 1 mg/kg/hr in data set [5] is 45%. Moreover, the figures for the ED50 in data set [7] and in [8] were 1.2 mg/kg and 0.42 mg/kg/h, respectively. The same compound showed a solubility in data set [9] above 1000 mg/mL. For the same compound, in [10], the MED is 3 mg/kg/h. For the same compound, the Activity entry in data set [11] was “Non-toxic”. The inhibition result in data set [12] is “Active”.
Take `CC(C)[C@H](NC(=O)[C@@H]1CCCN1C(=O)[C@@H](NC(=O)CN1CCN(CC(=O)O)C1=O)C(C)C)C(=O)c1nc2ccccc2o1`: the inhibition in vivo at 10 mg/kg in [1] turned out to be 68%. The inhibition in vivo at 3 mg/kg in data set [2] came out at 22%. In [3], the inhibition in vivo at 10 mg/kg/hr came out at 90%. In addition, the inhibition in vivo at 3 mg/kg/hr in [4] came out at 31%. Also, the inhibition in vivo at 1 mg/kg/hr in data set [5] came out at 25%.
With `CC(C)[C@H](NC(=O)Cn1ccc(=O)n(CC(=O)O)c1=O)C(=O)N1CCC[C@H]1C(=O)N[C@H](C(=O)C(F)(F)F)C(C)C` (mixture of isomers), in data set [3], the inhibition in vivo at 10 mg/kg/hr turned out to be 79%. The inhibition in vivo at 3 mg/kg/hr in data set [4] came to 7.6%. For the same compound, the inhibition in vivo at 1 mg/kg/hr in [5] was -1.2%.
With `CC(C)[C@H](NC(=O)[C@@H]1CCCN1C(=O)[C@@H](NC(=O)Cn1ncc(=O)n(CC(=O)O)c1=O)C(C)C)C(=O)c1nc2ccccc2o1`, the inhibition in vivo at 10 mg/kg in data set [1] stood at 33%. Also, the inhibition in vivo at 3 mg/kg in data set [2] turned out to be 14%.
As for `CC(C)[C@H](NC(=O)[C@@H]1CCCN1C(=O)[C@@H](NC(=O)CN1CC(=O)N(CC(=O)O)C1=O)C(C)C)C(=O)c1nc2ccccc2o1`, in data set [6], the inhibition in vivo at 30 mg/kg worked out at 91%. For the same compound, the inhibition in vivo at 10 mg/kg in data set [1] worked out at 67%. Moreover, in data set [2], the inhibition in vivo at 3 mg/kg came out at 32%. For the same compound, the inhibition in vivo at 10 mg/kg/hr in data set [3] is 78%. In addition, the inhibition in vivo at 3 mg/kg/hr in data set [4] turned out to be 44%. Besides, the inhibition in vivo at 1 mg/kg/hr in data set [5] was -7%.
Turning to `COC(=O)C(=O)[C@@H](NC(=O)[C@@H]1CCCN1C(=O)[C@@H](NC(=O)Cn1ccc(=O)n(CC(=O)O)c1=O)C(C)C)C(C)C`, the inhibition in vivo at 10 mg/kg/hr in data set [3] amounted to 94%. In [4], the inhibition in vivo at 3 mg/kg/hr was found to be 43%. Besides, the inhibition in vivo at 1 mg/kg/hr in data set [5] was determined as 32%.
For the compound `CC(C)[C@H](NC(=O)[C@@H]1CCCN1C(=O)[C@@H](NC(=O)COc1ccc(OCC(=O)O)cc1)C(C)C)C(=O)c1nc2ccccc2o1`, in [6], the inhibition in vivo at 30 mg/kg came to 56%. Besides, the inhibition in vivo at 10 mg/kg in [1] was 38%.
As for `CC(C)[C@H](NC(=O)[C@@H]1CCCN1C(=O)[C@@H](NC(=O)Cn1c(=O)ccn(CC(=O)O)c1=O)C(C)C)C(=O)c1nc2ccccc2o1`, the inhibition in vivo at 30 mg/kg in data set [6] is 94%. Moreover, the inhibition in vivo at 10 mg/kg in [1] was 47%. Further, the inhibition in vivo at 3 mg/kg in data set [2] came out at 34%.
Take `CC(C)[C@H](NC(=O)[C@@H]1CCCN1C(=O)[C@@H](NC(=O)CN1CCC(=O)N(CC(=O)O)C1=O)C(C)C)C(=O)c1nc2ccccc2o1`: in [1], the inhibition in vivo at 10 mg/kg stood at 34%. Besides, in data set [2], the inhibition in vivo at 3 mg/kg came out at 38%.
Turning to `CC(C)[C@H](NC(=O)[C@@H]1CCCN1C(=O)[C@@H](NC(=O)CN1C(=O)CN(CC(=O)O)C1=O)C(C)C)C(=O)c1nc2ccccc2o1`, the inhibition in vivo at 30 mg/kg in [6] was 81%. Moreover, the inhibition in vivo at 10 mg/kg in [1] was determined as 72%. Also, the inhibition in vivo at 3 mg/kg in [2] amounted to 37%. Also, the inhibition in vivo at 10 mg/kg/hr in data set [3] worked out at 53%. Besides, the inhibition in vivo at 3 mg/kg/hr in [4] stood at 57%. Also, the inhibition in vivo at 1 mg/kg/hr in data set [5] is 39%.
For the compound `Cc1cn(CC(=O)N[C@H](C(=O)N2CCC[C@H]2C(=O)N[C@H](C(=O)c2nc3ccccc3o2)C(C)C)C(C)C)c(=O)n(CC(=O)O)c1=O`, the inhibition in vivo at 30 mg/kg in data set [6] was determined as 92%. The inhibition in vivo at 10 mg/kg in [1] came out at 70%. The inhibition in vivo at 3 mg/kg in data set [2] was 39%. For the same compound, the inhibition in vivo at 10 mg/kg/hr in [3] was found to be 56%. The inhibition in vivo at 3 mg/kg/hr in [4] was found to be 38%. Also, in [5], the inhibition in vivo at 1 mg/kg/hr is 33%.
On to `CC(C)[C@H](NC(=O)[C@@H]1CCCN1C(=O)[C@@H](NC(=O)CN1C(=O)N(CC(=O)O)C(=O)C1(C)C)C(C)C)C(=O)c1nc2ccccc2o1`, for which the inhibition in vivo at 10 mg/kg in data set [1] was determined as 42%. The inhibition in vivo at 3 mg/kg in [2] stood at 40%.
As for `CC(C)[C@H](NC(=O)[C@@H]1CCCN1C(=O)[C@@H](NC(=O)CN1CCN(CC(=O)O)C(=O)C1=O)C(C)C)C(=O)C(=O)NCc1ccccc1`, the inhibition in vivo at 10 mg/kg/hr in [3] was 89%. The inhibition in vivo at 3 mg/kg/hr in data set [4] was found to be 47%. Besides, the inhibition in vivo at 1 mg/kg/hr in data set [5] turned out to be 31%.
Take `COC(=O)C(=O)[C@@H](NC(=O)[C@@H]1CCCN1C(=O)[C@@H](NC(=O)CN1CCN(CC(=O)O)C(=O)C1=O)C(C)C)C(C)C`: the inhibition in vivo at 10 mg/kg/hr in data set [3] turned out to be 94%. In addition, the inhibition in vivo at 3 mg/kg/hr in data set [4] turned out to be 48%.
As to `CC(C)[C@H](NC(=O)[C@@H]1CCCN1C(=O)[C@@H](NC(=O)CN1CCN(CC(=O)O)CC1)C(C)C)C(=O)c1nc2ccccc2o1`, the inhibition in vivo at 10 mg/kg in [1] amounted to 70%. For the same compound, the inhibition in vivo at 3 mg/kg in data set [2] turned out to be 44%. Further, the inhibition in vivo at 10 mg/kg/hr in [3] amounted to 87%. Moreover, the inhibition in vivo at 3 mg/kg/hr in data set [4] worked out at 48%. The inhibition in vivo at 1 mg/kg/hr in [5] came to 34%.
Regarding `Cc1nn(CC(=O)N[C@H](C(=O)N2CCC[C@H]2C(=O)N[C@H](C(=O)c2nc3ccccc3o2)C(C)C)C(C)C)c(=O)n(CC(=O)O)c1=O`, the inhibition in vivo at 10 mg/kg in [1] came out at 48%.
